Assay results taken from publication PMC10213863 (Cell Reports Medicine, 2023).
Where two headings read alike, the source gives them in different places.

Assays:
[1] = test system: SLE immune-complex-driven IFN-α response in PBMCs; assay: IFN-α release from PBMCs stimulated with SLE patient sera immune complexes; format: cell-based, human
[2] = test system: ssRNA driven IFN transcripts in human PBMCs; assay: ISG expression in human PBMCs stimulated with ssRNA; format: cell-based; conditions: HCQ vs MHV370
Outline: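 PBMCs were pre-incubated 30 min with test compound or HCQ, then stimulated with ssRNA at doses from earlier work. RNA was extracted, and ISG transcripts were quantified by qRT-PCR with the 2−ΔΔCt method against 18S rRNA, using biological replicates. Each ISG's induction was normalized to 100% to give a panel signature.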

[3] = test system: immune-complex stimulated ISG panel in PBMCs; assay: Five-gene ISG panel in PBMCs stimulated with SLE immune complexes; format: cell-based, human; conditions: HCQ 1 μM
Outline: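 PBMCs were pre-treated 30 min with test compound, HCQ or 0.1% DMSO, then stimulated 20 h with SLE serum pre-complexed with U-937 necrotic extract. RNA was extracted and ISGs quantified by qRT-PCR with the 2−ΔΔCt method against 18S rRNA, using biological replicates. Global ISG induction was derived by normalizing each ISG's relative induction to 100%.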

[4] = test system: IFN-α accelerated NZB/W F1 model; conditions: cited from earlier work
SLE patients [5] = conditions: cited from earlier work
SLE patients [6] = conditions: BLISS trial, cited from earlier work

Question: With CCN(CCO)CCCC(C)Nc1ccnc2cc(Cl)ccc12 (stereo not drawn) [HCQ, hydroxychloroquine, reference compound] as the compound, how does the “inhibition of immune-complex-driven IFN-α responses by serum category” value ([1]; HCQ 1 μM (matched steady-state blood exposure of SLE patients), PBMCs) read?
Answer: strongest inhibition of IFN-α responses elicited by dsDNA immune complexes

Question: And the “fold lower potency than MHV370, immune-complex-induced IFN-α” value ([1]; HCQ vs MHV370)?
Answer: approximately 1,000 fold

Question: And the “fold less potent antagonist of ISG expression than MHV370” value [2]?
Answer: 3,300 fold

Question: What about the “expression of a five-panel ISG signature” value [3] of the same compound?
Answer: only mildly effective

Question: For N#Cc1ccc(N2C[C@H](N)C[C@H](C(F)(F)F)C2)c2cccnc12 [M5049], which “efficacy in IFN-α accelerated NZB/W F1 model” value [4] is on record?
Answer: showed efficacy

Question: For “anifrolumab: antibody drug which interferes with type I IFN signaling”, which “herpes virus infections in treated patients” value (SLE patients [5]) is on record?
Answer: increased

Question: And the “predefined endpoint in phase 3 studies” value (SLE patients [5]; one of two phase 3 studies)?
Answer: failed to reach its predefined endpoint

Question: What does the source list for “belimumab: antibody drug which interferes with B cell expansion”?
Answer: SRI (SLE responder index) response rate above placebo (SLE patients [6]; 1 mg/kg): 7%; SRI (SLE responder index) response rate above placebo (SLE patients [6]; 10 mg/kg): 14%
